Assays:
Type in all cases: functional, cell-based
K562 = experiment: Cytotoxicity against human K562 cells assessed as growth inhibition after 48 hrs by SRB assay; conditions: K562, 48 h
Method in brief: (§1)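 Cell lines from NCI, grown in RPMI-1640 with 10% FBS and antibiotics at 37 °C, 5% CO2. Seeding: HCT-15 10 × 10^4 cell/well, K562 5 × 10^4 cell/mL, SKLU-1 7500 cell/mL. After 24 h, compound added for 48 h. Cells fixed in cold TCA (60 min, 4 °C), stained with 0.4% SRB, dye extracted in Tris base, OD read at 515 nm. IC50 from linear regression; means ± SEM, three replicates.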

SK-LU-1 = experiment: Cytotoxicity against human SKLU1 cells assessed as growth inhibition after 48 hrs by SRB assay; conditions: SK-LU-1, 48 h; method in brief: as §1
HCT-15 = experiment: Cytotoxicity against human HCT15 cells assessed as growth inhibition after 48 hrs by SRB assay; conditions: HCT-15, 48 h; method in brief: as §1

Row | Compound | IC50 (K562) [µM] | IC50 (SK-LU-1) [µM] | IC50 (HCT-15) [µM]
1 | CCCC[C@]12O[C@@]34CCCC=C3C(=O)O[C@]43[C@@H](CCC)[C@@H]4C=C(C(=O)N1[C@H](C)c1ccccc1)[C@@]32CC4 | 5.7 | 4.1 | 5.4
2 | CCCC[C@@]12O[C@]34CCCC=C3C(=O)O[C@@]43[C@H](CCC)[C@H]4C=C(C(=O)N1[C@H](C)c1ccccc1)[C@]32CC4 | 21.7 | 5.9 | 8.5
3 | CCCC[C@@]12O[C@]34CCCC=C3C(=O)O[C@@]43[C@H](CCC)[C@@H]4C=C(C(=O)N1[C@@H](C)c1ccccc1)[C@]32CC4 | 13.9 | 4.9 | 7.5
4 | CCCC[C@]12O[C@@]34CCCC=C3C(=O)O[C@]43[C@@H](CCC)[C@H]4C=C(C(=O)N1[C@@H](C)c1ccccc1)[C@@]32CC4 | 5.2 | 4.3 | 5.2
5 | CCC/C=C1\OC(=O)C2=C[C@H]3CCC21[C@]1(OC(=O)C2=C1CCC=C2)[C@@H]3CCC (mixture of isomers) | 26.6 | 7.1 | 10.5
6 | CCC/C=C1\OC(=O)C2=C1CC[C@H]1[C@@H]2[C@@]2(OC(=O)C3=C2CCC=C3)[C@H]1CCC (racemic) | 46.1 | 13.2 | 44.8
7 | C=C1C(=O)O[C@@H]2C[C@@H](C)[C@@H]3C=CC(=O)[C@@]3(C)[C@@H](O)[C@H]12 [HELENALIN] | 0.28 | 0.21 | 0.29

Source: ChEMBL document CHEMBL2046393, “Enantiomeric derivatives of tokinolide B: absolute configuration and biological properties” (J Nat Prod, 2012)
